This note sets out measurements from ChEMBL document CHEMBL1156229, “Pharmacophore development and application toward the identification of novel, small-molecule autotaxin inhibitors” (J Med Chem, 2010).

SMILES strings stand for the structures.

The assay deals with Autotaxin (Homo sapiens, UniProt Q13822). Put plainly: Inhibition of human recombinant C-terminal FLAG-tagged autotaxin expressed in baculovirus-infected Sf9 cells assessed as FS-3 hydrolysis at 10 uM relative to control. The procedure, abridged: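 Single-dose screen: inhibitor 10 μM final, purified recombinant human ATX 8.3 nM, FS-3 1 μM, fatty acid free BSA 30 μM in Tris pH 8 buffer (1 mM MgCl2, 1 mM CaCl2, 3 mM KCl, 140 mM NaCl), 37 °C. Fluorescence (ex 485/em 538) read every 2 min; percent activity vs vehicle after no-ATX subtraction at 1 h; mean ± SD of three wells.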
What is called inhibition is the drop in the measured response relative to a control, in per cent. `CCCCc1ccc(Nc2ccc(Nc3ccc(CCCC)cc3S(=O)(=O)O)c3c2C(=O)c2ccccc2C3=O)c(S(=O)(=O)O)c1`: the inhibition stood at 8%.
As for `Cc1ccc(Nc2cccc3c2C(=O)c2cccc(Nc4ccc(C)cc4S(=O)(=O)O)c2C3=O)c(S(=O)(=O)O)c1`, the inhibition amounted to 6%.
`O=C(Nc1ccc2c(O)cc(S(=O)(=O)O)cc2c1)c1ccc([N+](=O)[O-])cc1`: the inhibition was determined as 12%.
In the case of `COc1ccc(/C=N/NC(=O)C(=O)N/N=C/c2ccc(OC)c(S(=O)(=O)O)c2)cc1S(=O)(=O)O`, the inhibition amounted to 0%.
The same measure for `Cc1[nH]n(-c2cc(S(=O)(=O)O)ccc2O)c(=O)c1/N=N/c1c(NC(=O)c2ccc(N)cc2)ccc2cc(S(=O)(=O)O)ccc12`: 49%; for `Nc1ccc(C(=O)Nc2ccc(C(=O)Nc3ccc(/C=C/c4ccc(NC(=O)c5ccc(N)cc5)cc4S(=O)(=O)O)c(S(=O)(=O)O)c3)cc2)cc1`: 0%; for `CCOc1cc(-c2ccc(/N=N/c3c(S(=O)(=O)O)cc4ccc(N)cc4c3O)cc2)ccc1/N=N/c1c(S(=O)(=O)O)cc2ccc(N)cc2c1O`: 39%.
Turning to `Cc1ccc(C(=O)Nc2ccc(S(=O)(=O)O)c3cc(S(=O)(=O)O)cc(S(=O)(=O)O)c23)cc1NC(=O)c1cccc(NC(=O)Nc2cccc(C(=O)Nc3cc(C(=O)Nc4ccc(S(=O)(=O)O)c5cc(S(=O)(=O)O)cc(S(=O)(=O)O)c45)ccc3C)c2)c1`, the inhibition came to 27%.
Consider `CC(=O)Nc1cc(S(=O)(=O)O)cc2cc(S(=O)(=O)O)c(/N=N/c3ccc(C(=O)Nc4ccc(S(=O)(=O)O)cc4)cc3)c(O)c12`, for which the inhibition was 17%.
The same measure for `O=C(Nc1ccc(S(=O)(=O)O)cc1)c1ccc(/N=N/c2cc(S(=O)(=O)O)c3ccccc3c2O)cc1`: 1%; for `Nc1c(S(=O)(=O)O)cc(Nc2cccc(S(=O)(=O)/C=C/S(=O)(=O)O)c2)c2c1C(=O)c1ccccc1C2=O`: 43%; for `O=C(Nc1cccc(C(=O)Nc2ccc3cc(S(=O)(=O)O)cc(S(=O)(=O)O)c3c2)c1)Nc1cccc(C(=O)Nc2ccc3cc(S(=O)(=O)O)cc(S(=O)(=O)O)c3c2)c1`: 29%.
Turning to `O=C(Nc1ccccc1)C(=N/Nc1cc(S(=O)(=O)O)ccc1O)/N=N/c1cc(S(=O)(=O)O)ccc1O`, the inhibition is 0%.
Regarding `Cc1ccc(Nc2ccc(Nc3ccc(C)cc3S(=O)(=O)O)c3c2C(=O)c2ccccc2C3=O)c(S(=O)(=O)O)c1`, the inhibition is 8%.
The result for `Nc1ccc(C(=O)Nc2cccc(C(=O)Nc3ccc4c(O)c(/N=N/c5ccc(/N=N/c6ccc(S(=O)(=O)O)cc6)cc5)c(S(=O)(=O)O)cc4c3)c2)cc1` reads 39%; that for `NC(Cc1ccc(O)cc1)C(=O)NCCS(=O)(=O)O` (stereo not given), 1%.
The same measure for `Cc1cc(C)c(/N=N/c2cc(C)c(/N=N/c3c(S(=O)(=O)O)cc4cc(Nc5ccccc5)ccc4c3O)cc2C)c(S(=O)(=O)O)c1`: 27%; for `Nc1ccc2cc(S(=O)(=O)O)cc(O)c2c1/N=N/c1ccc(NC(=O)Nc2ccc(/N=N/c3c(N)ccc4cc(S(=O)(=O)O)cc(O)c34)c(S(=O)(=O)O)c2)cc1S(=O)(=O)O`: 22%; for `O=C(Nc1ccc2cc(S(=O)(=O)O)cc(S(=O)(=O)O)c2c1)Nc1ccc2cc(S(=O)(=O)O)cc(S(=O)(=O)O)c2c1`: 0%.
The same measure for `O=C(Nc1ccc(C(=O)Nc2ccc3c(O)cc(S(=O)(=O)O)cc3c2)cc1)c1ccccc1`: 21%; for `COc1cc(S(=O)(=O)O)ccc1/N=N/C(=N\Nc1ccc(S(=O)(=O)O)cc1OC)C(N)=O`: -1%.
Take `Nc1ccc2c(O)c(/N=N/c3ccc4c(O)cc(S(=O)(=O)O)cc4c3)c(S(=O)(=O)O)cc2c1`: the inhibition was 30%.
In the case of `O=S(=O)(O)c1ccc(/N=N/Nc2ccc(S(=O)(=O)O)cc2)cc1`, the inhibition amounted to 1%.
For `Nc1ccc(C(=O)Nc2ccc(C(=O)Nc3ccc4cc(S(=O)(=O)O)cc(S(=O)(=O)O)c4c3)cc2)cc1`, the inhibition is 5%.
For the compound `Cc1cc(C)c(S(=O)(=O)O)c(C)c1Nc1ccc(Nc2c(C)cc(C)c(S(=O)(=O)O)c2C)c2c1C(=O)c1ccccc1C2=O`, the inhibition is 13%.
